# Results pooled from the literature.
# Lines come from different studies, so protocols differ. pIC50: −log10 of the molar value.
# Target: Voltage-gated inwardly rectifying potassium channel KCNH2 (KCNH2, Homo sapiens, UniProt Q12809)
Compound,read-out,action,method,cells,concentration,measurement,value
O=C(Cc1ccc(F)c(CF)c1)N1CCN(c2ccc3nncn3n2)CC1,ligand displacement,,radioligand,,30 µM,inhibition,23%
Cc1nc2cnc(N)c(C#Cc3cncc(C(=O)Nc4ccc(CN5CCN(C)CC5)c(C(F)(F)F)c4)c3)c2nc1C,ion current,inhibitor,,,,pIC50,5.62
CCc1cc(O)ccc1-c1ccc2c(-c3nc4c([nH]3)CN(C(C)C)[C@H](C(=O)N3CC(N(C)C)C3)C4)n[nH]c2c1,ion current,inhibitor,,,13 µM,inhibition,< 5%
N=c1n(CCN2CCCCC2)c2ccccc2n1CC(O)c1cccc(Br)c1 (centres unmarked),ion current,inhibitor,patch clamp,HEK293,10 µM,inhibition,99%
CNC(=O)[C@@]12C[C@@H]1[C@@H](n1cnc3c(NCCc4ccc(O)c(OC)c4)nc(C#Cc4ccc(Br)s4)nc31)[C@H](O)[C@@H]2O,ion current,inhibitor,,,10 µM,inhibition,> 50%
Ic1cccc2cnccc12,ligand displacement,,radioligand,,10 µM,inhibition,31%
COc1ncc(C)c(-c2ccc3c(c2)[nH]c(=O)c2cnn([C@H]4CCOC4)c23)c1C,ion current,inhibitor,,,,pIC50,5.40
CNC(=O)[C@@]12C[C@@H]1[C@@H](n1cnc3c(NCCc4ccc(OC)c(OC)c4)nc(C#Cc4ccc(Cl)s4)nc31)[C@H](O)[C@@H]2O,ion current,inhibitor,,,10 µM,inhibition,> 50%
CCN(CC)CCNC(=O)C1CCN(c2ccc3nnc(-c4cccc(C)c4)n3n2)CC1,ion current,inhibitor,patch clamp,HEK293,10 µM,inhibition,58%
O=C(Cc1ccc(F)c(C(F)F)c1)N1CCN(c2ccc3nncn3n2)CC1,ligand displacement,,radioligand,,30 µM,inhibition,38%
CCN(Cc1ccccc1C(F)(F)F)C(=O)C1CCN(S(=O)(=O)c2ccc3[nH]ncc3c2)CC1,ligand displacement,,radioligand,,10 µM,inhibition,18%
